Laboratory results from ChEMBL document CHEMBL1914444, “Chemical synthesis, biological evaluation and structure-activity relationship analysis of azaisoindolinones, a novel class of direct enoyl-ACP reductase inhibitors as potential antimycobacterial agents” (Bioorg Med Chem, 2011).
Values after ≈ are worked out from the molar mass of the structure shown.

Columns and labels:
[1] = target: T1, Enoyl-[acyl-carrier-protein] reductase [NADH] (Mycobacterium tuberculosis) (UniProt P9WGR1); test: Inhibition of Mycobacterium tuberculosis InhA using 2-trans-decenoyl-CoA as substrate at 30 uM after 5 mins by spectrophotometry
T1 sequence (whole entry): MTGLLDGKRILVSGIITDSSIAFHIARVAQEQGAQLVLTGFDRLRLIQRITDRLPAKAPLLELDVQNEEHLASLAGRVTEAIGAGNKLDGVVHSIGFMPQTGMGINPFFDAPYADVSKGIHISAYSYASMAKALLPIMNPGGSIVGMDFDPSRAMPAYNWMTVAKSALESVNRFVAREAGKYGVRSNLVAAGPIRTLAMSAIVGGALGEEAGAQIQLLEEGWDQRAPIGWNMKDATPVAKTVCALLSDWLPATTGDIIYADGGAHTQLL
How it was run: (§1)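 Recombinant M. tuberculosis InhA expressed in E. coli (70 nM) was pre-incubated with NADH and compound in 30 mM PIPES, 150 mM NaCl, pH 6.8, 25 °C, with 0.5% final DMSO. Substrate was 2-trans-decenoyl-CoA. Activity was followed as the decrease in A340; initial rates gave % inhibition versus control. Run in triplicate.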

[2] = system: Mycobacterium tuberculosis; test: Antimycobacterial activity Mycobacterium tuberculosis H37Rv after 6 days by MTT colorimetric assay; type: functional, organism-based; conditions: 144 h
[3] = target: T1, Enoyl-[acyl-carrier-protein] reductase [NADH] (Mycobacterium tuberculosis); test: Inhibition of Mycobacterium tuberculosis InhA using 2-trans-decenoyl-CoA as substrate at 100 uM after 5 mins by spectrophotometry; how it was run: as §1

CCCCCCCCCCCCNc1cccc(C2(O)NC(=O)c3cnccc32)c1 (racemic)
inhibition [1]: 1% | MIC [2]: > 100 µM | inhibition [3]: 9%

CCCCCCCCCCCCSc1cccc(C2(O)NC(=O)c3cnccc32)c1 (racemic)
inhibition [1]: 15% | IC50 [2]: 6.5 µM | MIC [2]: 12.5 µM (≈ 5.33 µg/mL) | inhibition [3]: 66%

CCCCCCCCCCCCOc1cccc(C2(O)NC(=O)c3cnccc32)c1 (racemic)
inhibition [1]: 12% | MIC [2]: 156 µM (≈ 64 µg/mL) | inhibition [3]: 27%

CCCCCCCCOc1cccc(C2(O)NC(=O)c3cnccc32)c1 (racemic)
MIC [2]: 250 µM (≈ 88.6 µg/mL) | inhibition [3]: 12%

O=C(O)c1cn(C2CC2)c2cc(N3CCNCC3)c(F)cc2c1=O [CIPROFLOXACIN]
MIC [2]: 2.5 µM (≈ 0.828 µg/mL)

CCCCCCCCCCCCOc1ccc(C2(O)NC(=O)c3cnccc32)cc1 (racemic)
inhibition [1]: 1% | MIC [2]: > 100 µM | inhibition [3]: 16%

CCCCCCCCCCCCCCCCCCOc1cccc(C2(O)NC(=O)c3cnccc32)c1 (racemic)
inhibition [1]: 28% | IC50 [2]: 12 µM | MIC [2]: 25 µM (≈ 12.4 µg/mL) | inhibition [3]: 67%

CCCCCCCCCCCCCCC1(O)NC(=O)c2cnccc21 (racemic)
MIC [2]: > 100 µM | inhibition [3]: 10%

CCCCCCCCCCCCN1C(=O)c2cnccc2C1(O)c1ccccc1 (racemic)
inhibition [1]: 0% | IC50 [2]: 4.5 µM | MIC [2]: 12.5 µM (≈ 4.93 µg/mL) | inhibition [3]: 13%

CCCCCCCCCCCCOC1(c2ccccc2)NC(=O)c2cnccc21 (racemic)
inhibition [1]: 20% | IC50 [2]: 9.5 µM | MIC [2]: 25 µM (≈ 9.86 µg/mL)

CCCCCCCCCCCCOc1ccccc1C1(O)NC(=O)c2cnccc21 (racemic)
inhibition [1]: 0% | MIC [2]: > 100 µM | inhibition [3]: 0%

NNC(=O)c1ccncc1 [ISONIAZID]
MIC [2]: 0.6 µM (≈ 0.0823 µg/mL)

CCCCCCCCCCCCc1cccc(C2(O)NC(=O)c3cnccc32)c1 (racemic)
IC50 [2]: 7 µM | MIC [2]: 9.8 µM (≈ 3.87 µg/mL)

CCCCCCCCCCCCOc1cccc(C2(OC)NC(=O)c3cnccc32)c1 (racemic)
IC50 [2]: 10 µM | MIC [2]: 25 µM (≈ 10.6 µg/mL) | inhibition [3]: 0%

CCCCCCCCCCCCCCCCCCSc1cccc(C2(O)NC(=O)c3cnccc32)c1 (racemic)
inhibition [1]: 26% | MIC [2]: > 100 µM
